Laboratory results published in ChEMBL document CHEMBL4513216, “Probing the Open Global Health Chemical Diversity Library for Multistage-Active Starting Points for Next-Generation Antimalarials” (ACS Infect Dis, 2020).

Assay: Toxicity liver stage against HepG2, at 10uM
Type: cell-based
Design: test concentration 10 uM, cell line HepG2-A16-CD81EGFP
Conditions: human, HepG2-A16-CD81EGFP cells; read-out: INHIBITION
Summary of the method: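 Uninfected HepG2-A16-CD81EGFP cells, 3 × 10^3 per well, 1536-well, plated on prespotted compound at 10 μM final, parasite-free screening media added to match infected plates; puromycin 10 μM positive, DMSO 0.5% negative; run in parallel with 48 h PbLuc assay at 37 °C, 5% CO2; viability by CellTiter-Glo luminescence, normalized to controls.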

Row | Compound | cytotoxicity at 10 µM
1 | CC[C@@]1(O)CCN(C(=O)c2ccc(OC(F)F)cc2)C[C@H]1O | 6.2%
2 | CC(C)NC(=O)O[C@H]1COCCN(c2nc3ccccc3s2)C1 | -1.27%
3 | CC(C)N(CC(N)=O)Cc1cccc(C(F)(F)F)c1 | 0.292%
4 | Nc1cc(CCC2CN(Cc3ccc(C(=O)O)cc3)CCO2)ccn1 (stereo unspecified) | 6.98%
5 | O=C(NC1CC(=O)N(C2Cc3ccccc3C2)C1)c1cc[n+]([O-])cc1 (stereo unspecified) | -1.03%
6 | CCCSCC(=O)N1CCN(c2ccc(OC)cc2)CC1C (stereo unspecified) | -166%
7 | Cn1cc(CN2C[C@H]3CCC[C@@H](CNc4nccn4C)[C@H]3C2)cn1 | 10.9%
8 | NS(=O)(=O)NCc1cc(-c2ccc(C(F)(F)F)cc2)n[nH]1 | -6.11%
9 | Cc1cccc(CN2CCCC2(C(N)=O)c2cnccn2)n1 (stereo unspecified) | -21.9%
10 | Cc1nccc(N2CCCC2CCNS(C)(=O)=O)n1 (stereo unspecified) | 0.146%
11 | Cc1cccc2c1NC1(CCOCC1)NC2=O | -49.6%
12 | CC1=Nc2c(c(=O)[nH]n2C(C)C)C(c2cccs2)S1 (stereo unspecified) | 3.67%
13 | COc1ccc(OCCCNCCn2cccn2)cc1 | -20%
14 | CC(=O)N1CCCN(C(=O)c2csc(-c3ccc(C)cc3C)n2)CC1 | 20.8%
15 | CCOc1ccc(Cl)c(C(=O)N2CCCN(CC(N)=O)CC2)n1 | -1.26%
16 | COc1cc(N2C[C@H]3OCC[C@H]3[C@H](C(=O)N3CCCC3)C2)ncn1 | 4.99%
17 | O=C1CO[C@H]2CN(Cc3ccc(C(F)(F)F)cc3)C[C@H]2N1 | -4.63%
18 | N#Cc1ccc(N2CCCC(CO)(CCOc3ccccc3)C2)nc1 (stereo unspecified) | 17.4%
19 | c1cc(CN2CCCn3nnc(COCC4CC4)c3C2)ccn1 | -113%
20 | CCc1ccc(C(NCC(N)=O)C(C)(C)C)o1 (stereo unspecified) | -7.21%
21 | CS(=O)(=O)c1cncnc1C1CCCN(C(=O)Nc2ccc(F)cc2)C1 (stereo unspecified) | -1.86%
22 | Cc1cc(C)n(CC2CCCN2C(=O)CCc2cscn2)n1 (stereo unspecified) | -10.4%
23 | CC(C)NC(=O)[C@@H]1C[C@H](N)CN1C(=O)c1cc2ccccc2[nH]c1=O | 10.3%

Row | Compound | cytotoxicity at 10 µM
24 | CCOC(=O)N1CCC2(CCNC2)C1 (stereo unspecified) | 2.14%
25 | Cc1oncc1C(=O)N1CC[C@H]2[C@@H]1CCC(=O)N2CC1CC1 | 6.42%
26 | Cc1ccc(N2CCCC(NCc3cc(C)on3)C2)nn1 (stereo unspecified) | -4.8%
27 | O=C(CCc1ccncc1)N1CCc2c(ncnc2N2CCOCC2)C1 | -11.5%
28 | Cc1nnc(CN(C)CC(=O)NCCc2ccc(F)cc2)n1C | 2.25%
29 | COc1ccc(CN2CC[C@H]3CO[C@H](CNC(=O)N(C)C)[C@H]3C2)cc1 | 1.07%
30 | CN(Cc1nnc(C2CC2)n1C)S(=O)(=O)c1ccc(F)c(C#N)c1 | 18.4%
31 | COCCn1nc(C(=O)N(C)Cc2cnn(C)c2)ccc1=O | -2.44%
32 | CCOC(C(=O)N1CCn2c(CC)nnc2C1)c1ccccc1 (stereo unspecified) | 4.48%
33 | COCC(c1cccc(C(F)(F)F)c1)N(C)C(=O)c1ccco1 (stereo unspecified) | -9.07%
34 | Cc1cccc(CN2C(=O)C[C@H]3[C@@H]2CCN3Cc2ccc(F)cc2)n1 | 2.2%
35 | COCCN1C(=O)CC(N2CCN(c3ccc(F)cc3)CC2)C1=O (stereo unspecified) | -9.26%
36 | CC(O)CN1CCc2[nH]nc(C(c3ccccc3)c3ccccc3)c2C1 (stereo unspecified) | -0.481%
37 | COc1ncnc(N)c1CNCC(C)Oc1ccccc1Cl (stereo unspecified) | 0.732%
38 | COc1cccc(N2CCC(N3CCOC(C(F)(F)F)C3)CC2)c1 (stereo unspecified) | -1.71%
39 | Cc1ccc(-c2cc(CN3CCc4cncnc4C3)on2)cc1 | 4.96%
40 | O=C1CC2(CCNCC2)C(=O)N1c1cccc(F)c1 | 1.7%
41 | Cn1cccc1C(O)CNS(=O)(=O)c1ccccc1F (stereo unspecified) | -14.6%
42 | CCOc1ccccc1C(C(=O)O)N(C)Cc1cc(C)[nH]n1 (stereo unspecified) | 9.34%
43 | CC(CN1CCOCC1)NCC1CCN(c2cnn(C)c(=O)c2)CC1 (stereo unspecified) | -9.93%
44 | Cc1ccc(C(=O)N2CCN(S(C)(=O)=O)CC2)cc1N1CCNC1=O | -5.07%
45 | COCc1noc(Cc2c(C)nn(C)c2C)n1 | 7%
46 | CC(c1nc(C2CC2)no1)N1CCN(CCS(C)(=O)=O)CC1 (stereo unspecified) | 7.41%

Row | Compound | cytotoxicity at 10 µM
47 | CN(Cc1cc2cc(F)ccc2[nH]1)c1cc(C2CCCNC2)ncn1 (stereo unspecified) | 7.16%
48 | CCOCC1CN(C(=O)c2cscn2)Cc2nnn(CC3CC3)c21 (stereo unspecified) | 1.9%
49 | Cc1cc(C2CCCN(S(=O)(=O)c3cn(C)cn3)C2)ccn1 (stereo unspecified) | 3.42%
50 | CS(=O)(=O)NCCC(=O)NCc1cccnc1-n1cnc2ccccc21 | -0.0143%
51 | CCS(=O)(=O)N1CC(c2nc(-c3ccsc3)no2)C1 | -8.25%
52 | CCCNc1nnc(S(=O)(=O)CCOCC)s1 | 5.96%
53 | CCCc1ccc(C(C)Nc2ncnc3c2CCNC3)cc1 (stereo unspecified) | 28.1%
54 | CC(C)n1c(C2CCCN(CCS(C)(=O)=O)C2)nc2ccccc21 (stereo unspecified) | -10.4%
55 | CC(C)(C)S(=O)(=O)CCNC1CSCCc2ccccc21 (stereo unspecified) | -2.35%
56 | O=C1CCCc2nccc(-c3ccccc3)c21 | 3.15%
57 | CC(C)(CO)CCCNC(=O)N1CCc2c(F)ccc(F)c2C1 | -2.18%
58 | CNC(=O)NC(=O)C(C)N1CCCc2cc(OC)ccc2C1 (stereo unspecified) | 9.77%
59 | COc1ccc(C(=O)N(C)Cc2cc(C)on2)c(OC)c1 | -11.3%
60 | Clc1ccccc1CCN1CCN(c2ccc3nncn3n2)CC1 | 1.78%
61 | CCN1CCN(C2CCN(Cc3noc(C)n3)CC2)C1=O | -8.13%
62 | O=C(c1cnn2c(-c3ccco3)ccnc12)N1CCCCCC1 | 14.4%
63 | COCC1CN(c2ncccn2)Cc2cnn(CC3CC3)c21 (stereo unspecified) | 6.68%
64 | CC(C)(O)CCc1cccc(C(=O)N2CCC[C@H]2C(N)=O)c1 | 10.4%
65 | COCCN1CCC2(CC1)CN(C(=O)Cc1cccnc1)CCO2 | -9.43%
66 | COc1cc(CNCc2ccnc(N3CCCCC3)c2)cc(OC)c1 | 28.9%
67 | O=C(O)c1nnn(-c2ccc(F)c(F)c2)c1-c1ccncc1 | 3.72%
68 | CCC[C@@H]1CN(C(=O)Cc2sc(C)nc2C)C[C@H]1C(=O)O | -125%
69 | Cc1cnn(CC2CN(CCS(=O)(=O)C(F)(F)F)CCO2)c1 (stereo unspecified) | 2.5%

Row | Compound | cytotoxicity at 10 µM
70 | CCS(=O)(=O)N1Cc2ncn(C)c2C(COCC2CCOCC2)C1 (stereo unspecified) | -72.6%
71 | CCc1nc(N2CCC3(CC2)[C@H](O)C[C@@H]3O)ncc1C | 6.02%
72 | O=C1NC(C(=O)NCc2cccnc2Oc2ccc(F)c(F)c2)CO1 (stereo unspecified) | -0.115%
73 | Cc1nnc(CNC(=O)CC2CCc3ccccc32)o1 (stereo unspecified) | 1.58%
74 | C=C(C)CN1CCN(Cc2nccn2C)C(C)C1 (stereo unspecified) | -14.6%
75 | O=C(NCCCn1nc2ccccn2c1=O)NC(C1CC1)C1CC1 | 2.74%
76 | CCOc1ncccc1CNC(=O)Nc1ccc(OC)c(OC)c1 | -3.82%
77 | O=C(N[C@@H]1CN(c2ncccn2)[C@@H]2CCCO[C@@H]21)c1cnccn1 | -4.8%
78 | Cc1cc(C)c(CNC(=O)N2CCN(c3cnccn3)CC2)c(=O)[nH]1 | -2.58%
79 | O=C(COc1ccc2c(c1)CCCC2=O)NCc1ccco1 | 3.39%
80 | Cc1cccnc1NC(=O)NCc1cccnc1OC(C)C | -8.75%
81 | N#Cc1ccc(CN(CC(N)=O)C2CCCC2)c(Br)c1 | 30.1%
82 | OC(COCc1ccc(Cl)cc1)CN1CC(n2cccn2)C1 (stereo unspecified) | -6.25%
83 | CCN(C)Cc1cccc(CNC(=O)NCCc2ccccn2)c1 | 2.8%
84 | c1cc(CN2CCc3ncc(CN4CCOCC4)n3CC2)cs1 | -0.269%
85 | Cc1cccnc1NC(=O)C(C)Cn1nc(C(F)(F)F)cc1C (stereo unspecified) | 5.89%
86 | CC(C)(C)c1ncc(C(=O)NCCNC(=O)c2ccccc2)s1 | -8.08%
87 | CCCc1nnc(C(=O)N(C)Cc2ccc(OC)cc2)o1 | 2.64%
88 | O=C(c1ccoc1)N1CCn2nc(CN3CCSCC3)cc2C1 | -57.8%
89 | COc1cc(C(=O)NS(=O)(=O)c2cncc(Br)c2)ccc1C | -2.45%
90 | CCNC(=O)CCC(=O)NCC1(O)CCC(C(C)(C)C)CC1 (stereo unspecified) | 5.55%
91 | CCOc1ccccc1-c1noc(CN2CC(n3cccn3)C2)n1 | -2.79%
92 | Cc1cccc(C(=O)N2CCn3c(CN4CCN(C)CC4)cnc3C2)n1 | -75.2%

Row | Compound | cytotoxicity at 10 µM
93 | CSc1ccc(CNc2ccccc2CN2CCC(O)CC2)cc1 | -4.75%
94 | COCCN(C)C[C@@H]1CN(C(=O)C(C)(C)c2ccccc2)C[C@@H]1CO | 16.7%
95 | CCc1nnc2n1CCN(Cc1ccc(C(=O)N3CCCC3)cc1)C2 | -3.29%
96 | O=C(NCCOCCO)[C@@]12CNC[C@@H]1CN(C1CCCC1)C2 | -16.4%
97 | COc1c(C2CCCN2Cc2nnc(C3CC3)o2)c(C)nn1C (stereo unspecified) | -9.29%
98 | OCCC1CCN(c2ccnc3ccsc23)C1 (stereo unspecified) | 2.35%
99 | CN(C)CCN1CCOCC2(C1)CN(Cc1nccs1)CCO2 (stereo unspecified) | 6%
100 | Cc1nc(N2C[C@@H](CN3CCCN(C)CC3)[C@@H](CO)C2)c2sccc2n1 | -8.64%
101 | CN(C)c1cncc(C2CCN(CC3(O)CCCCC3)CC2)n1 | -30%
102 | O=C(CSC1=NS(=O)(=O)c2cc(Cl)ccc2N1)c1ccccc1 | 13.6%
103 | CN1CCN(C(=O)Cc2cccc(F)c2)Cc2cccnc21 | -6.17%
104 | CN(CCO)C(=O)c1coc(CN2CCN(c3ccccc3F)CC2)n1 | 15.7%
105 | CCOC(=O)CNC(=O)N1CCOC(CCc2ccccc2)C1 (stereo unspecified) | -4.41%
106 | CCOc1ccccc1C(=O)NCCc1ccoc1 | 8.54%
107 | Cn1ccc(C(=O)N2CCCC(Cc3cnc4ccccc4c3)C2)n1 (stereo unspecified) | -6.19%
108 | Cc1c(C(=O)NC(C)CC(=O)c2cccs2)cnn1C (stereo unspecified) | -8.71%
109 | O=C(c1ccc(C2CCCN2)s1)N1CCN(C(=O)N2CCOCC2)CC1 (stereo unspecified) | 0.106%
110 | CNC(=O)C1CCCCN1C(=O)c1sc(-c2ccc(C)o2)nc1C (stereo unspecified) | 4.45%
111 | O=C([C@@H]1CC[C@@H]2[C@@H](CCN2CCOCc2ccccc2)O1)N1CCCC1 | -110%
